Measured values taken from paper PMC3960632 (British Journal of Cancer, 2014).
Blank lines part the entries; values can stand above or below the molecule they belong to.

Experiments:
[1] = test system: recombinant AKR1C1-4; conditions: ref Hebert et al, 2013; cited from earlier work
[2] = test system: primary CLL cells; assay: Primary CLL cell apoptosis; type: cell-based, human; conditions: 24 h; 0.5 mM BEZ, 5 μM MPA, 5.1 μM 4-MDDT; n=4 samples
Outline: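 Patient blood mononuclear cells isolated on Ficoll, with consent and ethical approval. Co-cultured 10:1 on non-CD40L-expressing L-cell fibroblast stroma in 96-well plates. Treated in triplicate for 24 h against solvent control. Viability read by annexin V/propidium iodide staining and flow cytometry; n=4 patient samples ± s.e.m.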

[3] = test system: HL-60, K562 and KG1a AML cell lines; assay: Cumulative cell counts / viability of AML cell lines; type: cell-based; conditions: 7 days, 5 μM MPA, 50 μM 4-MDDT
Outline: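 HL60, K562 and KG1a cells kept in RPMI-1640 with L-glutamine, 10% heat-inactivated FBS and penicillin/streptomycin at 37 °C, 5% CO2, passaged every 2 days at 0.25–1.5 × 10^6 cells/ml. Treated 7 days at 1 × 10^4 cells/well or 0.25 × 10^6 cells/ml in flasks, with DMSO/ethanol solvent controls. Cumulative viable counts by manual counting or flow cytometry with viable gates and counting beads. Mean of ≥3 experiments ± s.e.m.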

[4] = test system: HL-60 cells; assay: HL-60 differentiation; type: cell-based; conditions: 5 μM MPA, 50 μM 4-MDDT
Outline: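 HL-60 cells grown in RPMI-1640 with 10% heat-inactivated FBS at 37 °C, 5% CO2. Treated 7 days and re-fed and re-treated every 2 days, with solvent controls. At day 7, PE-CD11b staining read by flow cytometry, mean of ≥3 experiments ± s.e.m. Cytospins from 75–100 μl of culture were air-dried, methanol-fixed and Jenner–Giemsa stained for morphology.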

[5] = Stability of the DMSO solution; type: physicochemical; conditions: solution in DMSO
[6] = target: T1, recombinant AKR1C3 (Homo sapiens, UniProt P42330); assay: AKR1C-diaphorase; type: biochemical; conditions: freshly prepared solution
T1 sequence (P42330 1-323): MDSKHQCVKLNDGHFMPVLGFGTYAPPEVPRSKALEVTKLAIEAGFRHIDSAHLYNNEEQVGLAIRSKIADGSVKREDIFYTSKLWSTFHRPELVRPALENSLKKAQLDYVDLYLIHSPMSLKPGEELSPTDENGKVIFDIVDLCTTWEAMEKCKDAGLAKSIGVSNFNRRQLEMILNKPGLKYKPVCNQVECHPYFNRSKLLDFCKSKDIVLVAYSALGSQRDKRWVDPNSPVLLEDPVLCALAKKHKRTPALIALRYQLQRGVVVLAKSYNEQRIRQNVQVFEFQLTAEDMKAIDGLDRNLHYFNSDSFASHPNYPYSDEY

Structure (SMILES): O=C(O)c1cccc(S(=O)(=O)N2CCc3ccccc3C2)c1 [A1, 3-(3,4-dihydro-1H-isoquinoline-2-sulphonyl)-benzoic acid]
AKR1C3 selectivity in the CRT screen [1]: AKR1C3-selective inhibitors

Structure (SMILES): O=C(N1CCOCC1)N1CCN(c2ccc(Cl)cc2)CC1 [A9, [4-(4-chloro-phenyl)-piperazin-1-yl]-morpholin-4-yl-methanone]
AKR1C3 selectivity in the CRT screen [1]: AKR1C3-selective inhibitors

Structure (SMILES): CC(C)(Oc1ccc(CCNC(=O)c2ccc(Cl)cc2)cc1)C(=O)O [BEZ, bezafibrate]
apoptosis of CLL cells, single agent [2]: neither BEZ nor MPA as single agents markedly increased apoptosis

Structure (SMILES): CC(=O)O[C@]1(C(C)=O)CC[C@H]2[C@@H]3C[C@H](C)C4=CC(=O)CC[C@]4(C)[C@H]3CC[C@@]21C [MPA, medroxyprogesterone acetate]
AML cell killing when combined with BEZ ([3]; with 0.5 mM BEZ, NCI compounds at 10 times the IC50, 10 μM A1/A6/A9): greatly enhanced AML cell killing | anti-proliferative effect, agent alone ([3]; NCI compounds at 10 times the IC50): moderate but statistically anti-proliferative effect | HL-60 cell differentiation in response to ATRA ([4]; day 7, with 10 nM ATRA): promoted the differentiation of HL-60 cells | HL-60 cell differentiation (CD11b, phenotypic changes) combined with BEZ ([4]; day 7, with 0.5 mM BEZ): strongly promoted HL-60 cell differentiation | apoptosis of CLL cells, single agent [2]: neither BEZ nor MPA as single agents markedly increased apoptosis

AKR1C3-inhibitory activity [6]: no AKR1C3-inhibitory activity
Structure (SMILES): CN(C)[C@@H]1C(O)=C(C(N)=O)C(=O)[C@@]2(O)C(O)=C3C(=O)c4c(O)cccc4[C@@](C)(O)[C@H]3C[C@@H]12 [tetracycline]
chemical stability [5]: rapid conversion of the dissolved tetracycline to an unknown breakdown product
